The IC50 is the midpoint of a concentration-inhibition curve. As a reminder, the fraction unbound is the share of the substance not bound to proteins or other matrix. A higher fraction unbound goes with weak binding.

This note sets out measurements from paper PMC10698511 (RSC Advances, 2023).

For series [1], the system named is HeLa cells. The series is described as follows: Antiproliferative activity against HeLa cells. It counts as cell-based. The following applies: Homo sapiens, 48 h, read-out: HeLa IC50. The gist of the method: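 HeLa cells from ATCC in RPMI-1640 with 10% FBS and 1% penicillin-streptomycin at 37 °C, 5% CO2. Seeded at 10000 cells/well one day before treatment. Test compound added from DMSO solution and incubated for 48 h, then CCK-8 reagent added and absorbance read at 450 nm. IC50 is the mean of three independent determinations from triplicate samples.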

Series [2] can be described thus: Plasma protein binding, mouse. It counts as in vitro ADME.
Series [3] in a line: Plasma protein binding, human. It counts as in vitro ADME.
The subject of series [4] is HeLa cells. The series is described as follows: Cell cycle assay in HeLa cells. Type of series: cell-based. The following applies: 48 h treatment. The method in brief: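 HeLa cells (1 × 10^6) grown in 6-well plates and treated with test compound at several concentrations for 48 h. Cells harvested, fixed in 70% ethanol, held at −20 °C for 12 h, then stained with Muse cell cycle reagent for 30 min at room temperature in the dark. Phase distribution read on a Muse cell analyzer. G2/M percentages compared by one-way ANOVA.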

The test system of the next series is tubulin. As to the kind of experiment: Tubulin polymerization assay. It counts as biochemical. The following applies: 0 to 8 μM, 1 h at 37 °C, absorbance 340 nm. The gist of the method:
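Commercial tubulin polymerization kit used per the manufacturer's protocol. Test compound mixed with tubulin in the supplied general tubulin buffer. Polymerization followed by absorbance at 340 nm for 1 h at 37 °C. Curves compared by two-way ANOVA.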

Series [5] can be described thus: Microsomal stability in mouse liver microsomes. It counts as in vitro ADME. The following applies: percentage remaining after 30 min, NADPH. In general terms: Microsomes from liver hold many membrane-bound enzymes, among them those of drug oxidation.
Series [6] can be described thus: Microsomal stability in human liver microsomes. Type of series: in vitro ADME. The following applies: percentage remaining after 30 min, NADPH.

As for `O=C(Cc1ccc(-c2ccc(OCCN3CCOCC3)cc2)cn1)NCc1ccccc1` [Compound 8, Tirbanibulin, reference compound], the IC50 in the series on HeLa cells [1] stood at 44 ± 11 nM. For the same molecule, the fraction unbound in series [2] is 0.152; in series [3] it was 0.187. In addition, the cell cycle effect result with HeLa cells [4] is on record as “G2/M phase arrest”. Besides, the “effect on tubulin polymerization” value in the series with tubulin is reported as “microtubule destabilizers”.
Consider `O=C(Cn1ccc(-c2ccc(OCCN3CCOCC3)cc2)cc1=O)NCc1ccc(F)cc1` [Compound 57], for which, in the series on HeLa cells [1], the IC50 was 340 ± 110 nM.
As to `Cc1ccc(CNC(=O)Cn2ccc(-c3ccc(OCCN4CCOCC4)cc3)cc2=O)cc1` [Compound 56], the IC50 in the series with HeLa cells [1] came out at 250 ± 60 nM. The “Microsomal stability (%) Mouse” value in series [5] is reported as 50.6 ± 1.2%. Moreover, the “Microsomal stability (%) Human” value in series [6] is 20.2 ± 2.3%. The figures for the fraction unbound in series [2] and in series [3] were 0.04 and 0.171, respectively.
